High-throughput results (PubChem BioAssay)
STAT3 inh: reduces IL-6 driven STAT3 reporter signal. U3A cells, IL-6 STAT3-luciferase reporter, luminescence; host cell line lacks STAT1. inhibition, % at 5.5 µM. hit rate 0.89% among 190,000;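 active = inhibition above the mean inhibition across all screened compounds plus 3 SD, cut at about 44% in these data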;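 note: 0% = DMSO only wells and 100% = 100 µM nifuroxazide control wells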
NF-kB neuron act: raises NF-kB expression in human neuronal cells | NF-kB reporter expression; hits give high values | fold change at 12.5 µM | hit rate 1.6% among 190,000; in the data active = fold change above about 3.3
STAT1 act: STAT1 signaling activation; NIH 3T3 STAT1-luciferase reporter, IFN-gamma, luminescence; 100% = IFN-gamma alone, no compound; activation (% of control), % at 5.5 µM; hit rate 2.6% among 200,000;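 active = activation above the screen-wide mean activation plus 3 SD, cut at about 130% in these data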;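 note: raw ratio to IFN-gamma control signal so 100% means no change and 0% no light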
STAT3 activator: activators of IL-6 induced STAT3 signaling | U3A cells, IL-6 STAT3-luciferase reporter, luminescence; 100% = signal with IL-6 EC80 alone | hit rate 0.91% among 190,000 | activation (% of control), % at 5.6 µM;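 active = activation above the screen-wide mean of compound activation plus 3 SD, cut at about 130% in these data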;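 note: 0% = background luminescence of wells with medium and substrate only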
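Detection: reporter luminescence signal / Assay system: STAT1-lacking human U3A cells, STAT3 luciferase reporter / Incubation: compound pre-incubation 1 h before IL-6, then 6 h stimulation at 37 °C / Control set: IL-6-only high control / Read-out: % activation relative to IL-6 control / Probe or stimulus: Interleukin-6, 33 ng/mL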
APP 5'UTR act: APP 5'UTR luciferase reporter activation; SH-SY5Y APP 5'UTR luciferase reporter, luminescence; zero percent = DMSO vehicle wells; activation, % at 2 µM; hit rate 1% among 190,000;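 active = activation above a set limit, based on mean plus 3 SD of controls, cut at about 140% in these data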
STAT1 inh: STAT1 signaling inhibition; hit rate 0.35% among 200,000; NIH 3T3 STAT1-luciferase reporter, IFN-gamma, luminescence; inhibition, % at 5.5 µM;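 active = inhibition above a set limit, the mean inhibition across all tested compounds plus 3 SD, cut at about 34% in these data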;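 note: 0% = IFN-gamma with DMSO and 100% = IFN-gamma with 300 µM nifuroxazide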
STAT1 act conf: confirmation of STAT1 signaling activators. activation (% of control), % at 5.7 µM. hit rate 97% among 1,200. shares compounds with STAT1 act. AID 1262. NIH 3T3 STAT1-luciferase reporter, IFN-gamma potentiation, luminescence; 100% = IFN-gamma EC80 alone, no compound;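 active = activation above a set limit carried over from the earlier primary STAT1 screen, cut at about 140% in these data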;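 note: simple ratio to median IFN-gamma plus DMSO wells so 0% means no light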
NFkB act STAT1ct: NF-kappaB activation in STAT1 activator counter-screen; shares compounds with STAT1 act; HEK293T NF-kB luciferase reporter, TNF-alpha stimulated, luminescence; 100% = TNF-alpha with vehicle only; activation (% of control), % at 5.7 µM; hit rate 43% among 1,200; AID 1306;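 active = activation above the mean of solvent-only control wells plus 3 SD, set per campaign, cut at about 130% in these data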;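 note: TNF-alpha given at a submaximal dose yielding about 80% of full reporter signal; values are well signal over median control so 100% means no change and 0% no light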
STAT3 act STAT1c: human STAT3 activation in STAT1 activator counter-screen. shares compounds with STAT1 act. U3A cells STAT3-luciferase reporter, IL-6, luminescence; cells lack STAT1; 100 = IL-6 alone, no compound effect. activation (% of control), % at 5.7 µM. hit rate 46% among 1,200;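 active = activation above the solvent-only control well mean plus 3 SD, set per plate batch, cut at about 110% in these data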;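 note: 0% = no luminescence and 100% = median IL-6 plus DMSO wells; higher means more STAT3 reporter activation so hits are non-selective activators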
Numbers without * were called inactive. This is a sample that favours compounds with a hit; in the whole collection about 4.9% have one here.

How did Cc1cc(C)n(-c2ccc(C(=O)Nc3sccc3C(N)=O)cc2)n1 do in these assays?
STAT3 inh: 22; NF-kB neuron act: 2.4; STAT1 act: 163*; STAT3 activator: 89; APP 5'UTR act: 171*; STAT1 inh: -69; STAT1 act conf: 211*; NFkB act STAT1ct: 124; STAT3 act STAT1c: 104

How did NC(=O)c1c(NC(=O)c2cc3ccccc3o2)sc2c1CCC2 do in these assays?
STAT3 inh: 35; NF-kB neuron act: 1.2; STAT1 act: 181*; STAT3 activator: 71; APP 5'UTR act: 98; STAT1 inh: -88; STAT1 act conf: 196*; NFkB act STAT1ct: 108; STAT3 act STAT1c: 118*

How did O=C(Nc1nccs1)c1ccc(-c2ccccc2Cl)o1 do in these assays?
STAT3 inh: -8; NF-kB neuron act: 2.7; STAT1 act: 152*; STAT3 activator: 116; APP 5'UTR act: 156*; STAT1 inh: -58; STAT1 act conf: 178*; NFkB act STAT1ct: 136*; STAT3 act STAT1c: 107

How did O=c1c2ccccc2nnn1CSc1ccccc1 do in these assays?
STAT3 inh: 25; NF-kB neuron act: 4.3*; STAT1 act: 165*; STAT3 activator: 78; APP 5'UTR act: 158*; STAT1 inh: -72; STAT1 act conf: 192*; NFkB act STAT1ct: 109; STAT3 act STAT1c: 100

How did CCSC(=S)Nc1c(C)n(C)n(-c2ccccc2)c1=O do in these assays?
STAT3 inh: 0; NF-kB neuron act: 1.5; STAT1 act: 94; STAT3 activator: 104; APP 5'UTR act: 1; STAT1 inh: 3

Results for CCOC(=O)/C=C/COc1ccccc1[N+](=O)[O-] ?
STAT3 inh: -4; NF-kB neuron act: 2.1; STAT1 act: 154*; STAT3 activator: 107; APP 5'UTR act: 40; STAT1 inh: -58; STAT1 act conf: 146*; NFkB act STAT1ct: 119; STAT3 act STAT1c: 100

How did Cc1ccc(-c2ccc(CCC(=O)O)n2NC(N)=S)cc1 do in these assays?
STAT3 inh: 9; NF-kB neuron act: 1.1; STAT1 act: 96; STAT3 activator: 96; APP 5'UTR act: 6; STAT1 inh: 4

How did CC(C)c1ccccc1NC(=O)COC(=O)/C=C/c1cccc([N+](=O)[O-])c1 do in these assays?
STAT3 inh: -6; NF-kB neuron act: 1.2; STAT1 act: 98; STAT3 activator: 101; APP 5'UTR act: -2; STAT1 inh: 2

Results for CCCCNC(=S)Nc1ccc(-c2nc3ccc(C)cc3s2)cc1 ?
STAT3 inh: 26; NF-kB neuron act: 11*; STAT1 act: 151*; STAT3 activator: 80; APP 5'UTR act: 180*; STAT1 inh: -57; STAT1 act conf: 210*; NFkB act STAT1ct: 143*; STAT3 act STAT1c: 100

What do the screens show for `O=C(/C=C/Nc1ccc(Nc2ccccc2)cc1)c1cccs1`?
STAT3 inh: 8; NF-kB neuron act: 2.2; STAT1 act: 162*; STAT3 activator: 103; APP 5'UTR act: 98; STAT1 inh: -70; STAT1 act conf: 166*; NFkB act STAT1ct: 140*; STAT3 act STAT1c: 108

What do the screens show for `O=C(CCCCCN1C(=O)c2ccccc2C1=O)Nc1ccc2c(c1)OCCO2`?
STAT3 inh: 11; NF-kB neuron act: 1.1; STAT1 act: 94; STAT3 activator: 88; APP 5'UTR act: 0; STAT1 inh: 6

Results for COC(=O)CC1C(=O)NCCN1C(=O)OC(C)(C)C (stereo not drawn) ?
STAT3 inh: 2; NF-kB neuron act: 1.1; STAT1 act: 113; STAT3 activator: 102; APP 5'UTR act: -5; STAT1 inh: -18

Results for COc1ccc(-c2cc(C(=O)O)c(C)o2)cc1OC ?
STAT3 inh: 40; NF-kB neuron act: 2.4; STAT1 act: 152*; STAT3 activator: 70; APP 5'UTR act: 99; STAT1 inh: -56; STAT1 act conf: 218*; NFkB act STAT1ct: 79; STAT3 act STAT1c: 112*

What do the screens show for `CC(=O)C(/C=N/c1cc(-c2ccc(C)cc2)nn1-c1ccccc1)=C(\C)O`?
STAT3 inh: -8; NF-kB neuron act: 2.1; STAT1 act: 159*; STAT3 activator: 104; APP 5'UTR act: 97; STAT1 inh: -66; STAT1 act conf: 161*; NFkB act STAT1ct: 127; STAT3 act STAT1c: 94

How did COc1ccc(NC(=O)Nc2cccc(OC)c2)cc1 do in these assays?
STAT3 inh: 3; STAT1 act: 117; STAT3 activator: 104; APP 5'UTR act: 66; STAT1 inh: -18

What do the screens show for `Brc1csc(/C=N/Nc2nc3ccccc3s2)c1`?
STAT3 inh: -14; NF-kB neuron act: 4.4*; STAT1 act: 190*; STAT3 activator: 114; APP 5'UTR act: 162*; STAT1 inh: -101; STAT1 act conf: 248*; NFkB act STAT1ct: 149*; STAT3 act STAT1c: 134*

What do the screens show for `CCC(CO)NCc1cc(OC)c(OCC(=O)NCCc2ccccc2)cc1Br` (stereo not drawn)?
STAT3 inh: -1; NF-kB neuron act: 1.1; STAT1 act: 110; STAT3 activator: 103; APP 5'UTR act: -5; STAT1 inh: -11

How did Cc1cc(C(=O)CN2C(=O)NC(CC(C)C)C2=O)c(C)n1-c1ccccc1F (stereo not drawn) do in these assays?
STAT3 inh: -36; NF-kB neuron act: 2.2; STAT1 act: 153*; STAT3 activator: 131; APP 5'UTR act: 70; STAT1 inh: -58; STAT1 act conf: 183*; NFkB act STAT1ct: 135*; STAT3 act STAT1c: 131*

How did O=C(Nc1ccc(N2CCOCC2)c(Cl)c1)c1cc2ccccc2o1 do in these assays?
STAT3 inh: 6; NF-kB neuron act: 2.2; STAT1 act: 170*; STAT3 activator: 98; APP 5'UTR act: 84; STAT1 inh: -74; STAT1 act conf: 179*; NFkB act STAT1ct: 128; STAT3 act STAT1c: 94

How did O=C(Nc1c(F)cccc1F)c1cnc(N2CCN(c3ccccn3)CC2)c2ccccc12 do in these assays?
STAT3 inh: 8; NF-kB neuron act: 0.31; STAT1 act: 106; STAT3 activator: 98; APP 5'UTR act: -8; STAT1 inh: -7

What do the screens show for `Cc1cccn2cc(COc3ccc(-c4ccccc4)cc3)nc12`?
STAT3 inh: 16; NF-kB neuron act: 1.7; STAT1 act: 162*; STAT3 activator: 93; APP 5'UTR act: 44; STAT1 inh: -70; STAT1 act conf: 165*; NFkB act STAT1ct: 106; STAT3 act STAT1c: 115*

Results for O=C(OCc1ccccc1)c1ccc2c(c1)-c1ccccc1C2=O ?
STAT3 inh: 23; NF-kB neuron act: 2.5; STAT1 act: 123; STAT3 activator: 85; APP 5'UTR act: 4; STAT1 inh: -25
